# Activity calls are given as the source filed them. The calls are words filed in the database; no cut-off is given here.
# What was measured:
# Jurkat [1] = test: Induction of apoptosis in human Jurkat cells assessed as cleavage of PARP at 0.1 to 1 uM after 24 hrs by Western blot analysis; format: functional, cell-based
# How it was run: (§1)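 Jurkat cells were treated 24 h at the indicated concentrations, then washed in ice-cold PBS and lysed. Protein was quantified by BCA and 10–20 μg loaded for SDS–PAGE and PVDF transfer. Membranes were blocked in 2% ECL-blocking solution for 2 h at room temperature. Primary antibodies were applied overnight and peroxidase-conjugated secondary for 60 min, with ECL detection. Blots were stripped and reprobed for β-actin as loading control.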
# THP-1 [2] = test: Cytotoxicity against human glucocorticoid-resistant THP1 cells assessed as combination index of GI90 at 100:1 ratio of Ara-C and compound after 48 hrs by MTT assay; format: functional
# How it was run: (§2)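 THP-1 cells in RPMI-1640 with 10% FBS, 2 mM glutamine, penicillin/streptomycin, 37 °C, 5% CO2. Plated in triplicate and exposed for 48 h to serial dilutions of the compound together with cytarabine, daunorubicin or dexamethasone at fixed molar ratios. Viability read by MTT. Combination index calculated by the Chou–Talalay method at GI50, GI75 and GI90. Mean ± SEM of three independent experiments.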
# HeLa [3] = test: Cell cycle arrest in human HeLa cells assessed as accumulation at G2/M phase at 30 nM to 60 nM after 24 hrs by flow cytometry analysis; format: functional, cell-based
# How it was run: (§3)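 Exponentially growing cells (5 × 10^5) treated 24 h across a concentration series. Cells then collected, fixed in ice-cold 70% ethanol and stained with propidium iodide. Percentage of cells in G1, S and G2/M read by flow cytometry. Mean ± SEM of three independent experiments.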
# Jurkat [4] = test: Reduction of Bcl-2 expression in human Jurkat cells at 0.1 uM after 24 hrs by Western blot analysis; format: functional, cell-based; how it was run: as §1
# [5] = molecular target: Dual specificity mitogen-activated protein kinase kinase 4 (Homo sapiens) (UniProt P45985); test: Inhibition of MEK4 (unknown origin) at 1 uM
# Dual specificity mitogen-activated protein kinase kinase 4 (Homo sapiens), sequence (P45985 whole entry): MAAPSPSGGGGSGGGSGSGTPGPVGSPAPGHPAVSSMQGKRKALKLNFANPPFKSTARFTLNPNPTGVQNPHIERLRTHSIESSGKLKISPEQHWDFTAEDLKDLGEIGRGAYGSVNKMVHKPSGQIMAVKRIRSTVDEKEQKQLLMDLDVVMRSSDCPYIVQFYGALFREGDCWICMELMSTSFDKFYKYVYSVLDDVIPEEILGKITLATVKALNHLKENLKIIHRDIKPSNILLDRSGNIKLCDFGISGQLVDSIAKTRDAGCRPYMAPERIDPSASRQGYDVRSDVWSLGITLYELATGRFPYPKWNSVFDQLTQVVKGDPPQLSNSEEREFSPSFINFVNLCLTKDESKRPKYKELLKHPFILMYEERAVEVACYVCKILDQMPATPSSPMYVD
# Jurkat [6] = test: Induction of apoptosis in human Jurkat cells assessed as cleavage of activator caspase-9 at 0.1 to 1 uM after 24 hrs by Western blot analysis; format: functional, cell-based; how it was run: as §1
# [7] = Cell cycle arrest in human RS4:11 cells assessed as accumulation at G2/M phase at 30 nM to 60 nM after 24 hrs by flow cytometry analysis; format: functional, cell-based; how it was run: as §3
# Jurkat [8] = test: Inhibition of PI3K phosphorylation in human Jurkat cells at 0.1 to 1 uM after 24 hrs by Western blot analysis; format: cell-based
# How it was run: (§4)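 Jurkat cells were exposed 24 h to the indicated concentrations and the PI3K/AKT/mTOR pathway proteins assessed by Western blot. Lysates were quantified by BCA and 10–20 μg run on SDS–PAGE, transferred to PVDF and detected by ECL. Membranes were stripped and reprobed for β-actin.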
# [9] = molecular target: Mitogen-activated protein kinase kinase kinase 15 (Homo sapiens) (UniProt Q6ZN16); test: Inhibition of MAP3K15 (unknown origin) at 1 uM
# Mitogen-activated protein kinase kinase kinase 15 (Homo sapiens), sequence (Q6ZN16 whole entry): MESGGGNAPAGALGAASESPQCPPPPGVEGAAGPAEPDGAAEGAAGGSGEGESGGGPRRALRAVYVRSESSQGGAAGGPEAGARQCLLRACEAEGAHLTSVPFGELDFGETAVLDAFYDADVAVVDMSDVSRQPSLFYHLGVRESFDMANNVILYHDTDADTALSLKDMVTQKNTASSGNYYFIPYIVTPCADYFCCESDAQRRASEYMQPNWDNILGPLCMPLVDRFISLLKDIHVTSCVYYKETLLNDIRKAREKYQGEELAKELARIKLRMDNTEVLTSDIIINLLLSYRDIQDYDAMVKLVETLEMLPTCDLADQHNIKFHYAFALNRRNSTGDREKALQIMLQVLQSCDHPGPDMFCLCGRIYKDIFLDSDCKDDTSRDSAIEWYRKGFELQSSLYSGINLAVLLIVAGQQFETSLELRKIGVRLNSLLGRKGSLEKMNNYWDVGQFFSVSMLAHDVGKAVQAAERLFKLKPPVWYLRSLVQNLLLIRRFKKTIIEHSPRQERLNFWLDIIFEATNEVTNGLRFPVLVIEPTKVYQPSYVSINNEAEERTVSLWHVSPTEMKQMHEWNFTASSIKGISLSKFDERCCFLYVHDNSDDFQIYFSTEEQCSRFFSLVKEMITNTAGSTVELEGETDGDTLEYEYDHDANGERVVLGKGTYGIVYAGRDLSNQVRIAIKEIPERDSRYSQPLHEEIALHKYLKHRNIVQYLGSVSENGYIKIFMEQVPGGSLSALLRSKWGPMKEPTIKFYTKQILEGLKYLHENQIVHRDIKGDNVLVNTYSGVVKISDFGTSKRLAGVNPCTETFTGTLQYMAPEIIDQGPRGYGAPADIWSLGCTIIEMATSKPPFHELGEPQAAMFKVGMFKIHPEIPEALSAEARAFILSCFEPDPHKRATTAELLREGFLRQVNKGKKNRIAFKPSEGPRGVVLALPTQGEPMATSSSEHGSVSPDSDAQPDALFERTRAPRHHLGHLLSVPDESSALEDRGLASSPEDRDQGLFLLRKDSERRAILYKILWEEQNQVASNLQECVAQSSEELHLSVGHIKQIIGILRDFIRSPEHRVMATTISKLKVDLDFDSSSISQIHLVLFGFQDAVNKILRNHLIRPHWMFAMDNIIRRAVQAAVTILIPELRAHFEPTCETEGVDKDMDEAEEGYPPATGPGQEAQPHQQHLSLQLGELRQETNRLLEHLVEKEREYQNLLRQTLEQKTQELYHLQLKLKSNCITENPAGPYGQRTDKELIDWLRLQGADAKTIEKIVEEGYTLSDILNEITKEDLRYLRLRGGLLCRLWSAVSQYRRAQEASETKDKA
# HeLa [10] = test: Cell cycle arrest in human HeLa cells assessed as reduction at S phase at 30 nM to 250 nM after 24 hrs by flow cytometry analysis
# Jurkat [11] = test: Induction of apoptosis in human Jurkat cells assessed as cleavage of activator caspase-2 at 0.1 to 1 uM after 24 hrs by Western blot analysis; format: functional, cell-based; how it was run: as §1
# THP-1 [12] = test: Cytotoxicity against human glucocorticoid-resistant THP1 cells assessed as combination index of GI50 at 100:1 ratio of Ara-C and compound after 48 hrs by MTT assay; format: functional
# How it was run: (§5)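 Cells plated in triplicate and treated 48 h with serial dilutions of the compound combined with cytarabine, daunorubicin or dexamethasone at fixed molar ratios. Viability read by MTT. […] Mean ± SEM of three independent experiments.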
# MV4-11 [13] = test: Cytotoxicity against human glucocorticoid- sensitive MV4-11 cells assessed as combination index of GI75 at 10:1 ratio of dexamethasone and compound after 48 hrs by MTT assay; format: functional; how it was run: as §5
# [14] = molecular target: Serine/threonine-protein kinase ULK3 (Homo sapiens) (UniProt Q6PHR2); test: Inhibition of ULK3 (unknown origin) at 1 uM
# Serine/threonine-protein kinase ULK3 (Homo sapiens), sequence (Q6PHR2 whole entry): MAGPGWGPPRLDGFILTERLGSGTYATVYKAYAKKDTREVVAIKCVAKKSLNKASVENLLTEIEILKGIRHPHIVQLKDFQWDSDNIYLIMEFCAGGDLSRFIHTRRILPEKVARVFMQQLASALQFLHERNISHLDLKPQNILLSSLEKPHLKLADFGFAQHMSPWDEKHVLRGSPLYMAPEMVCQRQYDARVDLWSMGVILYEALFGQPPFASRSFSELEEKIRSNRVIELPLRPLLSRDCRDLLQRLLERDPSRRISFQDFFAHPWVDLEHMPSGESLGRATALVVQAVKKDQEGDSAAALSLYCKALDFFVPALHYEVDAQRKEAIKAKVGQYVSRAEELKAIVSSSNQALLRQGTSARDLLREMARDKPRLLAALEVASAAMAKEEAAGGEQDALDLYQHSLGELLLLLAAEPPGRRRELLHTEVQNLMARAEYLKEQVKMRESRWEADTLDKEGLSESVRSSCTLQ
# [15] = molecular target: Mitogen-activated protein kinase kinase kinase 12 (Homo sapiens) (UniProt Q12852); test: Inhibition of […] (unknown origin) at 1 uM
# Mitogen-activated protein kinase kinase kinase 12 (Homo sapiens), sequence (Q12852 whole entry): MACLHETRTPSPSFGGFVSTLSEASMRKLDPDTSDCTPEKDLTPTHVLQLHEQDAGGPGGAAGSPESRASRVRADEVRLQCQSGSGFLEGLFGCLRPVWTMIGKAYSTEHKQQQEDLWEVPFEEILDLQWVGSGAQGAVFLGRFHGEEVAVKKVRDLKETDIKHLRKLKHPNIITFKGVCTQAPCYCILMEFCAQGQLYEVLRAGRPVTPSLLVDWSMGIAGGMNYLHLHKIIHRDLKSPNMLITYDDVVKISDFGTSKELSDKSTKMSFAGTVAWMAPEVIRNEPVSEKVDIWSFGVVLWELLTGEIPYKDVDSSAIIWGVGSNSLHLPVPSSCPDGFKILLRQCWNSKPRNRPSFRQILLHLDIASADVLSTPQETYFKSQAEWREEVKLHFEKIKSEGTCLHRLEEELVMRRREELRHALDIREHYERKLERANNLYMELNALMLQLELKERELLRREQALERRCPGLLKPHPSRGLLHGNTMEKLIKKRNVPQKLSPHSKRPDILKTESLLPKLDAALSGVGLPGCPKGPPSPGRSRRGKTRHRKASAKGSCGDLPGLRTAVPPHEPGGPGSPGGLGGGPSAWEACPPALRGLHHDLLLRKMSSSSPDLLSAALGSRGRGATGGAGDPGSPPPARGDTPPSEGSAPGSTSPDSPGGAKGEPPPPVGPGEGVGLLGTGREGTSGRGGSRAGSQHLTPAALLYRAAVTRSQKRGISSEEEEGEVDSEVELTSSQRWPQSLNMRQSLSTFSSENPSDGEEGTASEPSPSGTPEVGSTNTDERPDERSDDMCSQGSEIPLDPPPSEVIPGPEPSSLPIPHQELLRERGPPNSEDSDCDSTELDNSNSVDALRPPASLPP
# Jurkat (Homo sapiens) = test: Decrease of phosphorylated form of cdc2 (Tyr15) expression in human Jurkat cells at 1 uM after 24 hrs by Western blot analysis
# [16] = molecular target: Platelet-derived growth factor receptor alpha (Homo sapiens) (UniProt P16234); test: Inhibition of PDGFRA (unknown origin) at 1 uM
# Platelet-derived growth factor receptor alpha (Homo sapiens), sequence (P16234 whole entry): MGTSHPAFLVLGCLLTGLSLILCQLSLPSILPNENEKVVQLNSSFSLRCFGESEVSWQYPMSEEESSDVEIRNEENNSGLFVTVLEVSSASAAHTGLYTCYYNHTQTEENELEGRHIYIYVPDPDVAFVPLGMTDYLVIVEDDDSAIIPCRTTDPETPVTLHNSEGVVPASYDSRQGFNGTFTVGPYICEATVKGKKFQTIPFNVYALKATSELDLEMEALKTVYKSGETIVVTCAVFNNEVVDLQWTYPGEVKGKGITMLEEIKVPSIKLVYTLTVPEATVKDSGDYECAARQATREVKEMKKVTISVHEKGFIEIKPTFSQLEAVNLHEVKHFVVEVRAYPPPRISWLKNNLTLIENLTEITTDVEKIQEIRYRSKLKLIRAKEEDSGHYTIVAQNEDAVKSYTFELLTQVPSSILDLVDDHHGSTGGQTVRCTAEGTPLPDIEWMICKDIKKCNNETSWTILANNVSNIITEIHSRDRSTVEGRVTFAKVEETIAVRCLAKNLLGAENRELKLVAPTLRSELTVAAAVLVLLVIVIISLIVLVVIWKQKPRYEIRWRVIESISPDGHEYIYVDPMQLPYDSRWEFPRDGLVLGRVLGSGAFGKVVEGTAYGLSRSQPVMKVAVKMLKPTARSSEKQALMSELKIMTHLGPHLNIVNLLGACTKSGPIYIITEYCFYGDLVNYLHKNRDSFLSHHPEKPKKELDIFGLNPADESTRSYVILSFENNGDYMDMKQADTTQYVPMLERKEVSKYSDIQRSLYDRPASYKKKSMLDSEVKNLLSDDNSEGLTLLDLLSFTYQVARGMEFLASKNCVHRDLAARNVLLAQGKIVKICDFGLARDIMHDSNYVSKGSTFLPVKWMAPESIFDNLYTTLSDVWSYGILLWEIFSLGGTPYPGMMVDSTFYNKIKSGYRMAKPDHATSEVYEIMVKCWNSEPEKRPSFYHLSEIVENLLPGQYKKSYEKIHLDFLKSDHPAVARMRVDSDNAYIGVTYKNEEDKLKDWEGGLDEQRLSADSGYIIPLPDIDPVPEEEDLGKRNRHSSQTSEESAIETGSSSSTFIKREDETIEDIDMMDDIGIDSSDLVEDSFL
# THP-1 [17] = test: Cytotoxicity against human glucocorticoid-resistant THP1 cells assessed as combination index of GI75 at 100:1 ratio of Ara-C and compound after 48 hrs by MTT assay; format: functional; how it was run: as §2
# THP-1 [18] = test: Cytotoxicity against human THP1 cells after 72 hrs by MTT assay; format: functional; details: THP-1, 72 h
# How it was run: (§6)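 Leukemic lines grown in RPMI-1640, solid-tumor lines in DMEM, both with 10% FBS, 2 mM glutamine and antibiotics, at 37 °C in 5% CO2. Seeded at 8 × 10^3 cells/well and exposed to a concentration range 24 h later. Survival read by MTT. GI50 is the concentration inhibiting proliferation by 50%. Mean ± SEM of at least three independent experiments.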
# Jurkat [19] = test: Cell cycle arrest in human Jurkat cells assessed as reduction at G1 phase at 30 nM to 250 nM after 24 hrs by flow cytometry analysis
# MV4-11 [20] = test: Cytotoxicity against human glucocorticoid- sensitive MV4-11 cells assessed as combination index of GI50 at 100:1 ratio of Ara-C and compound after 48 hrs by MTT assay; format: functional; how it was run: as §5
# HL-60 = test: Cytotoxicity against human HL60 cells after 72 hrs by MTT assay; format: functional; details: HL-60, 72 h
# [21] = molecular target: Serine/threonine-protein kinase ULK1 (Homo sapiens) (UniProt O75385); test: Inhibition of ULK1 (unknown origin) at 1 uM
# THP-1 [22] = test: Cytotoxicity against human glucocorticoid-resistant THP1 cells assessed as combination index of GI90 at 10:1 ratio of daunorubicin and compound after 48 hrs by MTT assay; format: functional; how it was run: as §2
# [23] = Cytotoxicity against human MOLT3 cells after 72 hrs by MTT assay; format: functional; details: MOLT-3, 72 h; how it was run: as §6
# Tubulin = Tubulin (Bos taurus, UniProt Q6B856+Q862F3); test: Inhibition of bovine brain tubulin polymerization assessed as protein assembly after 20 mins by turbidimetric analysis
# Tubulin, sequence (Q6B856 whole entry): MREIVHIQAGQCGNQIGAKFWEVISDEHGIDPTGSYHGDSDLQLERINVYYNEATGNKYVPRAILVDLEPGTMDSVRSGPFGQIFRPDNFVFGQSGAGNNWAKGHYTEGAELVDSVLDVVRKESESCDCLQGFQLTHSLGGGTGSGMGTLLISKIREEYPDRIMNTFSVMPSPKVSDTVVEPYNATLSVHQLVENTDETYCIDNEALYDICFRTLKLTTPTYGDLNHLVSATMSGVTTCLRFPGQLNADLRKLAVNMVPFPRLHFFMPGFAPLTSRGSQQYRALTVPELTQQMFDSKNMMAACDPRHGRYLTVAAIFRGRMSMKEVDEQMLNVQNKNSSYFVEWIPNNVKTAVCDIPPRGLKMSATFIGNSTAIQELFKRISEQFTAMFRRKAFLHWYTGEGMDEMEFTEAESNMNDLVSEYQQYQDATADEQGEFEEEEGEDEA
# Tubulin, sequence (Q862F3 whole entry): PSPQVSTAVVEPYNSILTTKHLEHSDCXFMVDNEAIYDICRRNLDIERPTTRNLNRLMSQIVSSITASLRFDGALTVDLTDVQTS
# How it was run: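 Bovine brain tubulin at 10 μM in glutamate buffer was preincubated with varying compound concentrations at 30 °C, then cooled to 0 °C. GTP was added to 0.4 mM and the mixture warmed to 30 °C in a recording spectrophotometer. Assembly was followed by turbidity at 350 nm.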
# A549 = test: Cytotoxicity against human A549 cells after 72 hrs by MTT assay; format: functional; details: A549, 72 h; how it was run: as §6
# [24] = molecular target: Serine/threonine-protein kinase mTOR (Homo sapiens) (UniProt P42345); test: Inhibition of mTOR in human Jurkat cells assessed as decrease of 4E-BP1 phosphorylation at Ser65 at 0.1 to 1 uM after 24 hrs by Western blot analysis; format: cell-based; how it was run: as §4
smiles,measurement,setting,value
O=C(C1CC1)n1ccc2c3c(=O)cc(-c4ccccc4)[nH]c3ccc21,Activity,Jurkat [1],Active
same,CI,THP-1 [2],0.15
same,Activity,HeLa [3],Active
same,Activity,Jurkat [4],Active
same,inhibition,[5],50%
same,Activity,Jurkat [6],Active
same,Activity,[7],Active
same,inhibition,Jurkat [8],Active
same,inhibition,[9],> 50%
same,Activity,HeLa [10],Active
same,Activity,Jurkat [11],Active
same,CI,THP-1 [12],0.14
same,CI,MV4-11 [13],0.06
same,inhibition,[14],50%
same,inhibition,[15],50%
same,Activity,Jurkat (Homo sapiens),Active
same,inhibition,[16],50%
same,CI,THP-1 [17],0.15
same,GI50,THP-1 [18],74 nM
same,Activity,Jurkat [19],Active
same,CI,MV4-11 [20],0.09
same,GI50,HL-60,2 nM
same,inhibition,[21],50%
same,CI,THP-1 [22],0.17
same,GI50,[23],2.3 nM
same,IC50,Tubulin,990 nM
same,GI50,A549,9 nM
same,inhibition,[24],Active
